This is an account of results in ChEMBL document CHEMBL1148549, “A novel class of potent influenza virus inhibitors: polysubstituted acylthiourea and its fused heterocycle derivatives” (Bioorg Med Chem Lett, 2006).

By IC50 is commonly meant the midpoint of a concentration-inhibition curve. A high value points to a need for much substance.

The test system of one assay is Influenza A virus. The assay is described as follows: Inhibitory activity against influenza A3/Beijing/30/95 ([…]) virus in MDCK cells. It counts as functional, organism-based. A digest of the protocol: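 MDCK cells in 96-well plates were infected with influenza ([…]) virus at 50 PFU/well and treated with serially diluted compound. IC50 was calculated from the dilution series and reported in µM as the mean of at least three independent experiments run on different days.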

The test system of the next assay is MDCK. Briefly: Cytotoxicity in MDCK cells using MTS assay. Type of assay: functional, cell-based. Conditions: Canis lupus familiaris.

Some results are limits rather than exact numbers.

Consider `COc1cc(Cl)nc(NC(=S)NC(=O)c2cccnc2Cl)n1`, for which the IC50 in the assay on Influenza A virus was 2590 nM. For the same compound, the Activity result in the assay on MDCK is “Not toxic”.
`CCOc1cc(C)nc(NC(=S)NC(=O)c2ccc(-c3ccccc3Cl)o2)n1`: in the assay on Influenza A virus, the IC50 was found to be 1650 nM. Also, the Activity entry in the assay on MDCK was “Not toxic”.
On the same counts, the results for `Cc1cc(C)nc(NC(=S)NC(=O)c2cccnc2Cl)n1` are 7190 nM and “Not toxic”.
On the same counts, the results for `CCOc1cc(Cl)nc(NC(=S)NC(=O)c2cccnc2Cl)n1` are above 20000 nM and “Not toxic”.
Compound `CC(C)(C)NC(=O)NC(=S)NC(=O)[C@H]1[C@@H](/C=C(\Cl)C(F)(F)F)C1(C)C` showed an IC50 in the assay on Influenza A virus of 510 nM. Also, in the assay on MDCK, the Activity result is “Not toxic”.
On the same counts, the results for `O=C(NC(=S)Nc1nc(Cl)cc(Cl)n1)c1ccc(-c2ccccc2Cl)o1` are 14500 nM and “Not toxic”.
With `COc1cc(OC)nc(NC(=S)NC(=O)c2ccc(-c3ccc([N+](=O)[O-])cc3)o2)n1`, the IC50 with Influenza A virus was above 20000 nM. Also, the Activity result with MDCK was “Not toxic”.
In turn, `Cc1cc(=O)nc2nc(NC(=O)c3ccc(-c4ccc([N+](=O)[O-])cc4)o3)sn12` yielded an IC50 in the assay on Influenza A virus of 670 nM. Besides, the Activity entry with MDCK is “Not toxic”.
On the same counts, the results for `COc1cc(C)nc(NC(=S)NC(=O)c2ccc(Cl)nc2)n1` are above 20000 nM and “Not toxic”.
In turn, `CCOc1cc(Cl)nc(NC(=S)NC(=O)c2ccc(-c3ccccc3Cl)o2)n1` gave an IC50 with Influenza A virus above 20000 nM. Further, the Activity entry with MDCK was “Not toxic”.
Compound `COc1cc(OC)nc(NC(=O)NC(=O)c2c(F)cccc2F)n1` showed an IC50 with Influenza A virus above 20000 nM. Moreover, the Activity entry in the assay with MDCK was “Not toxic”.
On the same counts, the results for `CC(C)C(C(=O)NC(=O)NC(=O)NC(C)(C)C)c1ccc(Cl)cc1` (configuration not stated) are 15500 nM and “Not toxic”.
On the same counts, the results for `COc1cc(OC)n2s/c(=N\C(=O)c3cccnc3Cl)nc2n1` are 2410 nM and “Not toxic”.
In turn, `COc1cc(Cl)nc(NC(=S)NC(=O)c2ccc(Cl)nc2)n1` gave an IC50 with Influenza A virus above 20000 nM. For the same compound, the Activity entry in the assay on MDCK was “Not toxic”.
`COc1cc(Cl)nc2n/c(=N/C(=O)c3ccc(Cl)nc3)sn12` showed an IC50 in the assay with Influenza A virus of 9320 nM. In addition, the Activity entry in the assay on MDCK was “Not toxic”.
On the same counts, the results for `CCOc1cc(OCC)nc(NC(=S)NC(=O)c2ccc(Cl)nc2)n1` are above 20000 nM and “Not toxic”.
On the same counts, the results for `COc1cc(OC)n2s/c(=N\C(=O)c3cccnc3)nc2n1` are above 20000 nM and “Not toxic”.
In turn, `CCOc1cc(OCC)n2s/c(=N\C(=O)c3ccc(-c4ccc([N+](=O)[O-])cc4)o3)nc2n1` showed an IC50 in the assay on Influenza A virus of 5250 nM. For the same compound, the Activity entry in the assay with MDCK was “Not toxic”.
On the same counts, the results for `COc1cc(OC)nc(NC(=S)NC(=O)c2cccnc2)n1` are above 20000 nM and “Not toxic”.
On the same counts, the results for `COc1cc(Cl)nc(NC(=O)NC(=O)c2c(F)cccc2F)n1` are 15900 nM and “Not toxic”.
On the same counts, the results for `CC(C)(C)NC(=O)NC(=S)NC(=O)c1c(F)cccc1F` are 1430 nM and “Not toxic”.
`CCOc1cc(OCC)nc(NC(=S)NC(=O)c2ccc(-c3ccc([N+](=O)[O-])cc3)o2)n1`: the IC50 with Influenza A virus was above 20000 nM. For the same compound, the Activity entry in the assay on MDCK was “Not toxic”.
On the same counts, the results for `COc1cc(OC)nc(NC(=S)NC(=O)c2ccc(-c3ccccc3Cl)o2)n1` are 1770 nM and “Not toxic”.
On the same counts, the results for `CC(C)(C)NC(=O)NC(=S)NC(=O)c1ccccc1` are 1790 nM and “Not toxic”.
On the same counts, the results for `CCOc1cc(OCC)nc(NC(=S)NC(=O)c2ccc(-c3ccccc3Cl)o2)n1` are 80 nM and “Not toxic”.
For `COc1cc(C)nc(NC(=S)NC(=O)c2ccc(-c3ccccc3Cl)o2)n1`, the IC50 with Influenza A virus was above 20000 nM. Further, the Activity result in the assay with MDCK was “Not toxic”.
On the same counts, the results for `CC(C)(C)NC(=O)NC(=O)NC(=O)c1ccccc1` are above 20000 nM and “Not toxic”.
`CC(C)[C@H](C(=O)NC(=S)NC(=O)NC(C)(C)C)c1ccc(Cl)cc1` showed an IC50 in the assay with Influenza A virus of 1350 nM. For the same compound, the Activity result in the assay on MDCK was “Not toxic”.
As for `Cc1cc(C)nc(NC(=O)NC(=O)c2c(F)cccc2F)n1`, the IC50 in the assay on Influenza A virus is above 20000 nM. Further, the Activity result in the assay on MDCK is “Not toxic”.
The compound `COc1cc(Cl)nc(NC(=S)NC(=O)c2ccc(-c3ccccc3Cl)o2)n1` showed an IC50 in the assay on Influenza A virus of 1290 nM. Further, the Activity result in the assay with MDCK was “Not toxic”.
On the same counts, the results for `Cc1cc(O)nc(NC(=S)NC(=O)c2ccc(Cl)nc2)n1` are 8580 nM and “Not toxic”.
On the same counts, the results for `CC(C)(C)NC(=O)NC(=O)NC(=O)c1c(F)cccc1F` are 14100 nM and “Not toxic”.
Take `CC(C)(C)NC(=O)NC(=S)NC(=O)COc1ccc(Cl)cc1Cl`: it took 1670 nM to reach half-maximal inhibition in the assay with Influenza A virus (IC50). In addition, the Activity entry in the assay with MDCK is “Not toxic”.
On the same counts, the results for `Cc1cc(O)nc(NC(=S)NC(=O)c2ccc(-c3ccccc3Cl)o2)n1` are 320 nM and “Not toxic”.
On the same counts, the results for `COC(=O)NC(=S)NC(=O)NC(C)(C)C` are 1830 nM and “Not toxic”.
Turning to `COc1cc(C)nc(NC(=S)NC(=O)c2ccc(-c3ccc([N+](=O)[O-])cc3)o2)n1`, the IC50 in the assay with Influenza A virus was found to be 1220 nM. Moreover, the Activity result in the assay on MDCK was “Not toxic”.
On to `Cc1cc(O)nc(NC(=S)NC(=O)c2ccc(-c3ccc([N+](=O)[O-])cc3)o2)n1`, for which the IC50 in the assay with Influenza A virus turned out to be 360 nM. Further, the Activity result in the assay on MDCK was “Not toxic”.
On the same counts, the results for `CCOc1cc(OCC)nc(NC(=S)NC(=O)c2cccnc2Cl)n1` are above 20000 nM and “Not toxic”.
On the same counts, the results for `CCOc1cc(C)nc2n/c(=N/C(=O)c3ccc(-c4ccccc4Cl)o3)sn12` are 350 nM and “Not toxic”.
On the same counts, the results for `CC(C)(C)NC(=O)NC(=S)NC(=O)[C@@H]1[C@@H](C=C(Cl)Cl)C1(C)C` are 260 nM and “Not toxic”.
In turn, `COc1cc(OC)nc(NC(=S)NC(=O)c2cnc(Cl)c(Cl)c2)n1` yielded an IC50 in the assay with Influenza A virus of 18500 nM. The Activity entry with MDCK is “Not toxic”.
On the same counts, the results for `CCOc1cc(OCC)n2s/c(=N\C(=O)c3ccc(Cl)nc3)nc2n1` are 90 nM and “Not toxic”.
On the same counts, the results for `CC(C)(C)NC(=O)NC(=S)NC(=O)c1ccc(-c2ccccc2Cl)o1` are 1420 nM and “Not toxic”.
Compound `CC(C)(C)NC(=O)NC(=S)NC(=O)c1ccc(-c2ccc([N+](=O)[O-])cc2)o1` showed an IC50 with Influenza A virus of 1300 nM. Moreover, in the assay with MDCK, the Activity entry is “Not toxic”.
On the same counts, the results for `CCOc1cc(C)nc(NC(=S)NC(=O)c2ccc(-c3ccc([N+](=O)[O-])cc3)o2)n1` are 11300 nM and “Not toxic”.
On the same counts, the results for `Cc1cc(Cl)nc(NC(=O)NC(=O)c2c(F)cccc2F)n1` are above 20000 nM and “Not toxic”.
